Assay results as given in ChEMBL document CHEMBL3425454, “Synthesis, biological evaluation and modeling studies of terphenyl topoisomerase IIα inhibitors as anticancer agents” (Eur J Med Chem, 2015).
The source made the active and inactive calls. No cut-off for these calls is given here.

What was measured:
MDA-MB-435 = experiment: Cytotoxicity against human MDA-MB-435 cells assessed as cell growth inhibition after 72 hrs by MTT assay; assay type: functional, cell-based; settings: MDA-MB-435, 72 h
Procedure, shortened: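 MDA-MB-435 cells treated in triplicate with a range of concentrations for 72 h at 37°C, 5% CO2. Medium then replaced, MTT (5 mg/mL) added for 4 h, followed by overnight lysis in 10% SDS/5% isobutanol/12 mM HCl. Absorbance read at 590 nm; inhibition computed against control and blank wells. IC50 = concentration giving 50% growth inhibition, mean±SD of three experiments.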

[1] = molecular target: DNA topoisomerase 2-alpha (Homo sapiens) (UniProt P11388); experiment: Inhibition of human recombinant topoisomerase-2 alpha assessed as conversion of negatively supercoiled plasmid DNA pBR322 to relaxed DNA at 100 uM after 30 mins by agarose gel electrophoresis
Procedure, shortened: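 Recombinant human TOP2α (1 unit) incubated with 0.5 μg supercoiled pBR322 in 10 mM Tris-HCl pH 7.9, 50 mM NaCl, 50 mM KCl, 5 mM MgCl2, 1 mM EDTA, 1 mM ATP, BSA; 30 min at 30 °C. Stopped with 7 mM EDTA. Products resolved on 1% agarose in TAE at 5 V/cm for 2 h and stained with ethidium bromide. Performed at least in duplicate.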

[2] = molecular target: T1, Topoisomerase I (Bos taurus) (UniProt Q2HPH0); experiment: Inhibition of calf thymus topoisomerase-1 assessed as conversion of negatively supercoiled plasmid DNA pBR322 to relaxed DNA at 100 uM after 30 mins by agarose gel electrophoresis
T1 sequence (whole entry): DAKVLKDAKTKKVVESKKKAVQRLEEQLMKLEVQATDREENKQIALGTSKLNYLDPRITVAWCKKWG
Procedure, shortened: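 Relaxation of 0.5 μg supercoiled pBR322 by 1 unit calf thymus TOP1 in 10 mM Tris-HCl pH 7.9, 150 mM NaCl, 0.1% BSA, 1 mM spermidine, 5% glycerol; 30 min at 37 °C. Reaction stopped with sarcosyl/bromophenol blue/glycerol. Products run on 1% agarose in TAE at 5 V/cm for 2 h and stained with ethidium bromide (0.5 μg/mL). Performed at least in duplicate.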

[3] = molecular target: DNA topoisomerase 2-alpha (Homo sapiens) (UniProt P11388); experiment: Inhibition of human recombinant topoisomerase-2 alpha-mediated DNA cleavage using circular supercoiled plasmid DNA as substrate
[4] = molecular target: DNA topoisomerase 2-alpha (Homo sapiens) (UniProt P11388); experiment: Inhibition of human recombinant topoisomerase-2 alpha assessed as topoisomerase poison activity using circular supercoiled plasmid DNA as substrate

Chain of DNA topoisomerase 2-alpha (Homo sapiens) (P11388 whole entry): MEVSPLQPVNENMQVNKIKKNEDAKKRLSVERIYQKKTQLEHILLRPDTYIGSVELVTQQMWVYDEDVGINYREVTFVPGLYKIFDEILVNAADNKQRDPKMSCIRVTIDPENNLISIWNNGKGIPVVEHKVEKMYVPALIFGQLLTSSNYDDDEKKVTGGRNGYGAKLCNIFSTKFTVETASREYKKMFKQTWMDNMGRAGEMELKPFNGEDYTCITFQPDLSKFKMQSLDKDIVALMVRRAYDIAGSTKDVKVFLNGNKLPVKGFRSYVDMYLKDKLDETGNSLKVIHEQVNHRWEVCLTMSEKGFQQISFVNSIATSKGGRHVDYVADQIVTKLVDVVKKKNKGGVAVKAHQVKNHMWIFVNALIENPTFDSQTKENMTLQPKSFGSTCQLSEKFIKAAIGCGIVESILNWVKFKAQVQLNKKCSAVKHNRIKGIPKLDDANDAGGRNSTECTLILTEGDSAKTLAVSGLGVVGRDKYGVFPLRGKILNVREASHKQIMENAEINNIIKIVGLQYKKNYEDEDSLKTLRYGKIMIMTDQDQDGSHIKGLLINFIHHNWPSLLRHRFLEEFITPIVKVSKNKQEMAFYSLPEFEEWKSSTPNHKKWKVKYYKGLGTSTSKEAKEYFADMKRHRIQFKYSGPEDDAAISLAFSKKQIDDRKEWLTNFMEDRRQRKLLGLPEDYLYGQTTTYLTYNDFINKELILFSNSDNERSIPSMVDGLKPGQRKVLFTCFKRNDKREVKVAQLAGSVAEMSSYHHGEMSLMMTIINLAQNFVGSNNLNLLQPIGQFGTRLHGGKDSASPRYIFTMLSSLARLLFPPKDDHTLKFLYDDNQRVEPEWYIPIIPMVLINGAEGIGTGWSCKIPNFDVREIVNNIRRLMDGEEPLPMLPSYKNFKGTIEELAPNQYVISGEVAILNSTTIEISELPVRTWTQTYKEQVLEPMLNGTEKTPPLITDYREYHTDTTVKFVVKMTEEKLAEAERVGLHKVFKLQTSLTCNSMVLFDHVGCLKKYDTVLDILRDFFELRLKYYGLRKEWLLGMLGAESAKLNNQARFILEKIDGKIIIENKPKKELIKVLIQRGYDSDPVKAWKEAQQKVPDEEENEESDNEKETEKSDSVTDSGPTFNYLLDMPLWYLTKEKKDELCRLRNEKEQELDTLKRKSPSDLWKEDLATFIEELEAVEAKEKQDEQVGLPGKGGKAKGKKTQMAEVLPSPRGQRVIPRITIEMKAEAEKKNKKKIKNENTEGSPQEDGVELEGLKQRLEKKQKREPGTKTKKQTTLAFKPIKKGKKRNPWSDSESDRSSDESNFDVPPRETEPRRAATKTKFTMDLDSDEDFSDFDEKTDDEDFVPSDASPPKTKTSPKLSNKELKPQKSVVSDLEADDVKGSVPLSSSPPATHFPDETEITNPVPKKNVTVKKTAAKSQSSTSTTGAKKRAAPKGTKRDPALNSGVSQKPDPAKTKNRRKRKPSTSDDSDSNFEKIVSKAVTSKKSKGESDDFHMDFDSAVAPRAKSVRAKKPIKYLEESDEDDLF

| Compound | IC50 (MDA-MB-435) [µM] | further results |
| --- | --- | --- |
| COc1cc([C@@H]2c3cc4c(cc3[C@@H](O[C@@H]3O[C@@H]5CO[C@@H](C)O[C@H]5[C@H](O)[C@H]3O)[C@H]3COC(=O)[C@H]23)OCO4)cc(OC)c1O [ETOPOSIDE] | 2.81 | inhibition [1]: Active |
| COc1c(-c2ccc(O)cc2)ccc(-c2ccc(C(=O)O)c(O)c2)c1OC | > 100 | – |
| COc1ccc(-c2ccc(-c3ccc(OC)cc3)c(OC(C)=O)c2OC(C)=O)cc1 | 96.8 | – |
| Oc1ccc(-c2ccc(-c3ccc(O)c(O)c3)c(O)c2O)cc1 | 4.1 | – |
| COc1c(-c2ccc(O)cc2)ccc(-c2ccc(O)cc2)c1OC | 14.7 | inhibition [1]: Active |
| Oc1ccc(-c2ccc(-c3ccc(O)c(O)c3)c(O)c2O)cc1O | 3.96 | inhibition [2]: Active; inhibition [1]: Active; inhibition [3]: Active; inhibition [4]: inactive |
| COc1c(-c2ccc(O)c([N+](=O)[O-])c2)ccc(-c2ccc(O)c([N+](=O)[O-])c2)c1OC | 61.8 | – |
| COc1ccc(-c2ccc(-c3ccc(OC)c(OC)c3)c(OC(C)=O)c2OC(C)=O)cc1OC | > 100 | – |
| O=C(O)c1ccc(-c2ccc(-c3ccc(O)cc3)c(O)c2O)cc1O | 36.8 | – |
| COC(=O)c1ccc(-c2ccc(-c3ccc(O)cc3)c(OC)c2OC)cc1O | 20.9 | – |
| CCOc1c(-c2ccc(O)cc2)ccc(-c2ccc(O)cc2)c1OCC | 41.8 | – |
| O=C(O)c1cc(-c2ccc(-c3ccc(O)cc3)c(O)c2O)ccc1O | 99.8 | – |
| COc1ccc(-c2ccc(-c3ccc(C(=O)O)cc3)c(OC)c2OC)cc1OC | > 100 | – |
| COc1c(-c2ccc(O)cc2)ccc(-c2ccc(O)c(C(=O)O)c2)c1OC | > 100 | – |
| O=C(O)c1ccc(-c2ccc(-c3ccc(O)c(O)c3)c(O)c2O)cc1 | > 100 | – |
| O=[N+]([O-])c1cc(-c2ccc(O)c([N+](=O)[O-])c2)ccc1O | > 100 | – |
| Oc1ccc(-c2ccc(-c3ccc(O)cc3)c(O)c2O)cc1 | > 100 | – |
| COC(=O)c1cc(-c2ccc(-c3ccc(O)cc3)c(OC)c2OC)ccc1O | 44.8 | – |
| COc1ccc(-c2ccc(-c3ccc(OC)c(OC)c3)c(OC)c2OC)cc1OC | 90.8 | – |
| CCOc1c(-c2ccc(OC)c(OC)c2)ccc(-c2ccc(OC)c(OC)c2)c1OCC | > 100 | – |
| COc1ccc(-c2cccc(OC)c2OC)cc1OC | 23.1 | – |
